Assay results collected from several papers.
Lines come from different studies, so protocols differ. pIC50: −log10 of the molar value.
Organism: Plasmodium falciparum
Read-out: parasite growth

| Structure (SMILES) | assay | system | setting | endpoint | result |
| --- | --- | --- | --- | --- | --- |
| O=C(Nc1ccc(F)cc1C(=O)O)c1ccc(-c2ccccc2)cc1 | – | NF54 | 48 h, blood stage | pIC50 | < 5.00 |
| C#CCCCCCCCCC=CCC(O)CC(O)CO (centres unmarked) | – | D6 | blood stage | IC50 | > 47.6 µg/mL |
| O=C(Nc1cc(F)ccc1C(=O)O)c1ccc(-c2ccccc2)cc1 | resazurin | NF54 | 48 h, gametocyte | pIC50 | 6.98 |
| C[C@@H]1CC[C@H]2[C@@H](C)C(=O)O[C@@H]3O[C@@]4(C)CC[C@@H]1[C@]32OO4 | – | W2 | drug-resistant strain, blood stage | IC50 | 0.009 µg/mL |
| COc1cccc2c(-c3ccc4c(c3O)[C@@H](C)N[C@H](C)C4)c(C)cc(OC)c12 | SYBR Green | NF54 | blood stage | pIC50 | 5.88 |
| COc1cc(NC(C)CCCNC(=O)c2cccc(C(=O)NCCCC(C)Nc3cc(OC)cc4cccnc34)n2)c2ncccc2c1.Cl (centres unmarked) | – | D6 | blood stage | IC50 | 2.2 µg/mL |
| NCCCNc1nc2ccccc2n1Cc1ccccc1 | – | NF54 | blood stage | pIC50 | 5.39 |
| CCN(CC)CCCC(C)Nc1ccnc2cc(Cl)ccc12 (centres unmarked) | LDH | – | – | pIC50 | 6.69 |
| COC1=CC(c2ccc[nH]2)=NC1=Cc1ccc(CCCCCCCCCCO)[nH]1 | – | D6 | blood stage | pIC50 | 6.97 |
| Cc1ccc2c(c1C)NC(=O)[C@]21NN=C(c2ccccc2)S1 | SYBR Green | – | blood stage | pIC50 | 6.02 |
| C[C@H]1[C@@H](O)O[C@@H]2O[C@@]3(C)CC[C@H]4[C@H](C)CC[C@@H]1[C@@]24OO3 | – | 3D7 | 24 h, blood stage | pIC50 | 7.60 |
| CN1CCN(C2CCN(c3nccc4[nH]c(-c5cccc(C#N)c5)nc34)CC2)CC1 | – | NF54 | blood stage | pIC50 | > 7.00 |
| Oc1cccc(C(Nc2nccs2)c2ccc3cccnc3c2O)c1 (centres unmarked) | SYBR Green | – | blood stage | pIC50 | 5.92 |
| C=CCCCCCCCCCCCC(O)CC(O)CO (centres unmarked) | – | D6 | blood stage | IC50 | 29.7 µg/mL |
| C[C@@H]1CC[C@H]2[C@@H](C)C(=O)O[C@@H]3O[C@@]4(C)CC[C@@H]1[C@]32OO4 | – | D6 | 72 h, blood stage | IC50 | 0.0047 µg/mL |
| Clc1ccc2c(N3CCN(CCCN4CCN(c5ccnc6cc(Cl)ccc56)CC4)CC3)ccnc2c1 | – | – | blood stage | pIC50 | 7.59 |
| C[C@@H]1CN(c2nc3cc(Cl)ccc3n2Cc2ccccc2)C[C@H](C)N1 | – | NF54 | blood stage | pIC50 | 6.67 |
| Fc1cc(F)cc(-c2nc3c(N4CCC(CN5CCN(CC(F)(F)F)CC5)CC4)nccc3[nH]2)c1 | – | NF54 | blood stage | pIC50 | > 7.00 |
| NC(N)=Nc1ccc(-c2ccc(-c3ccc(N=C(N)N)c(Cl)c3)o2)cc1Cl | SYBR Green | – | blood stage | pIC50 | 6.60 |
| CCCCCCCc1c(O)cc(CC=C(C)C)c(O)c1C=O | – | W2 | 72 h, drug-resistant strain, blood stage | IC50 | 2.7 µg/mL |
| O=C(O)c1cc(F)ccc1NC(=O)c1ccccc1-c1ccccc1 | resazurin | NF54 | 48 h, gametocyte | pIC50 | 6.17 |

| Structure (SMILES) | assay | system | setting | endpoint | result |
| --- | --- | --- | --- | --- | --- |
| C/C=C/C=C/C=C/c1c(O)cc(CC=C(C)C)c(O)c1C=O | – | D6 | 72 h, blood stage | IC50 | 1.8 µg/mL |
| CCN(CC)CCCC(C)Nc1ccnc2cc(Cl)ccc12 (centres unmarked) | – | D6 | blood stage | pIC50 | 7.52 |
| Clc1ccc2c(c1)nc(NCc1ccccn1)n2Cc1ccccc1 | – | NF54 | blood stage | pIC50 | < 5.00 |
| Cc1cccc(C(=O)O)c1NC(=O)c1ccc(-c2ccccc2)cc1 | resazurin | NF54 | 48 h, gametocyte | pIC50 | 5.94 |
| CC(C)Cn1c(=O)n(C)c(=O)c2c(-c3cncn3C)n(Cc3cccc4ccccc34)nc21 | SYBR Green | – | blood stage | pIC50 | 5.32 |
| Cc1cc(NC(=O)Nc2ccc3c(c2)OC(F)(F)O3)cc(C(F)(F)F)n1 | – | NF54 | blood stage | pIC50 | 6.54 |
| C[C@@]12CC[C@@H](O)[C@]3(C)C4=CC(=O)OCC4=C[C@@H](OC1=O)C23 (some centres unmarked) | – | W2 | 72 h, drug-resistant strain, blood stage | IC50 | 0.67 µg/mL |
| Clc1ccc2c(nc(N3CCNCC3)n2Cc2ccccc2)c1Br | – | NF54 | blood stage | pIC50 | 7.15 |
| C#CCCCCCCCCCCCC(O)CC(O)CO (centres unmarked) | – | D6 | blood stage | IC50 | 25.9 µg/mL |
| CN1CCC(NCc2cccc(-c3ccc(S(=O)(=O)NCc4ccccc4)cc3)c2)CC1 | SYBR Green | – | blood stage | pIC50 | 6.23 |
| Cc1ccc(-c2ccc3ncc4c(c3c2)n(-c2cccc(C(F)(F)F)c2)c(=O)n4C)cn1 | resazurin | 3D7 | gametocyte | pIC50 | > 7.00 |
| Cc1ccc(C(=O)Nc2ccc(S(=O)(=O)O)c3cc(S(=O)(=O)O)cc(S(=O)(=O)O)c23)cc1NC(=O)c1cccc(NC(=O)Nc2cccc(C(=O)Nc3cc(C(=O)Nc4ccc(S(=O)(=O)O)c5cc(S(=O)(=O)O)cc(S(=O)(=O)O)c45)ccc3C)c2)c1 | SYBR Green | – | blood stage | pIC50 | < 4.00 |
| COC(=O)c1ccc2c(c1)nc(C1CCNCC1)n2Cc1ccccc1 | – | NF54 | blood stage | pIC50 | 5.42 |
| O=C(O)c1ccc(-n2nc(-c3ccccc3O)nc2-c2ccccc2O)cc1 | SYBR Green | – | blood stage | pIC50 | 4.32 |
| C[C@@]12CCC[C@]3(C)C4=CC(=O)OCC4=C[C@@H](OC1=O)C23 (some centres unmarked) | – | W2 | 72 h, drug-resistant strain, blood stage | IC50 | 0.2 µg/mL |
| Clc1ccc2c(nc(N3CCNCC3)n2Cc2ccccc2)c1-c1ccccc1 | – | NF54 | blood stage | pIC50 | 5.44 |
| N=C(N)NCCCCC(=O)Nc1cc(C(F)(F)F)cc(NC(=O)c2cc(C(=O)Nc3cc(C(F)(F)F)cc(NC(=O)CCCCNC(=N)N)c3O[C@@H]3CCNC3)ncn2)c1O[C@@H]1CCNC1 | SYBR Green | – | blood stage | pIC50 | 6.17 |
| FC(F)(F)c1ccc2c(c1)nc(N1CCNCC1)n2Cc1ccccc1 | – | NF54 | blood stage | pIC50 | 6.51 |
| COC1=CC(c2ccc[nH]2)=NC1=Cc1ccc(CCCCCCCCCCCCO)[nH]1 | – | D6 | blood stage | pIC50 | 7.42 |
| CC[C@@H](C)[C@H]1O[C@@H](c2c(O)c(-c3ccccc3)cn(O)c2=O)[C@H](C)C[C@@H]1C | – | D6 | 72 h, blood stage | IC50 | 0.33 µg/mL |
